Laboratory results taken from ChEMBL document CHEMBL4257486, “A novel allosteric inhibitor that prevents IKKβ activation” (Medchemcomm, 2018).
Active and inactive are the calls of the source.

Experiments:
[1] = target: Epidermal growth factor receptor (Homo sapiens) (UniProt P00533); test: Inhibition of human EGFR using poly[Glu:Tyr] (4:1) as substrate at 100 uM after 40 mins in presence of [gamma-33P-ATP] by scintillation counting analysis
How it was run: (§1)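 Radiometric [γ-33P]ATP assay (specific activity approx. 500 cpm/pmol) run by an outsourced service. Compound was added first from a 50x stock in DMSO, giving 2% DMSO final. Positive controls contained DMSO only; blanks used a reference inhibitor to set 0% activity. Reactions were started with MgATP mix, run 40 min at room temperature, and stopped with 3% phosphoric acid. They were spotted on P30 filtermat, washed in 75 mM phosphoric acid and methanol, and scintillation counted.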

[2] = target: T1, Inhibitor of nuclear factor kappa-B kinase subunit epsilon (Homo sapiens) (UniProt Q14164); test: Inhibition of human activated IKKepsilon using casein as substrate at 100 uM after 40 mins in presence of [gamma-33P-ATP] by scintillation counting analysis; how it was run: as §1
T1 sequence (whole entry): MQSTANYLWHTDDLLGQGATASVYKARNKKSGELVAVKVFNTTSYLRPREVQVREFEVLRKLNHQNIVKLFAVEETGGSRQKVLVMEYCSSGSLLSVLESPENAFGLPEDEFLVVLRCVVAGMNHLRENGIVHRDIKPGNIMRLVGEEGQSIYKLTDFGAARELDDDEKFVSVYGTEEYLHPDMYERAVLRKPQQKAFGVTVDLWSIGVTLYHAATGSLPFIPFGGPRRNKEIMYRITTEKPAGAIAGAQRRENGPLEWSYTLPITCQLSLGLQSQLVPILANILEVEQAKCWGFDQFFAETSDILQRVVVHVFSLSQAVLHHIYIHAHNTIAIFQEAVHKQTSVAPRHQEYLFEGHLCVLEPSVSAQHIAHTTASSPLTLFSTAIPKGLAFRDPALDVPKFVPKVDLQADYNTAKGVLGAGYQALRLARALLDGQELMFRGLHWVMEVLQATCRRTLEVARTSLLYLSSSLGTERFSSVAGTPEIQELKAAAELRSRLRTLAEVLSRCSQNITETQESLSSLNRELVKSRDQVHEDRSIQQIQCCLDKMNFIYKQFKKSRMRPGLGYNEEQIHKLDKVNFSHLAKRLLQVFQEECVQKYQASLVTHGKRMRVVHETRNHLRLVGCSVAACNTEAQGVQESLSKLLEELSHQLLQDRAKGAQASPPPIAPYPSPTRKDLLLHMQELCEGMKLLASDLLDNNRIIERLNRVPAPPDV

[3] = target: T2, Tyrosine-protein kinase ITK/TSK (Homo sapiens) (UniProt Q08881); test: Inhibition of human Itk using myelin basic protein as substrate at 100 uM after 40 mins in presence of [gamma-33P-ATP] by scintillation counting analysis; how it was run: as §1
T2 sequence (whole entry): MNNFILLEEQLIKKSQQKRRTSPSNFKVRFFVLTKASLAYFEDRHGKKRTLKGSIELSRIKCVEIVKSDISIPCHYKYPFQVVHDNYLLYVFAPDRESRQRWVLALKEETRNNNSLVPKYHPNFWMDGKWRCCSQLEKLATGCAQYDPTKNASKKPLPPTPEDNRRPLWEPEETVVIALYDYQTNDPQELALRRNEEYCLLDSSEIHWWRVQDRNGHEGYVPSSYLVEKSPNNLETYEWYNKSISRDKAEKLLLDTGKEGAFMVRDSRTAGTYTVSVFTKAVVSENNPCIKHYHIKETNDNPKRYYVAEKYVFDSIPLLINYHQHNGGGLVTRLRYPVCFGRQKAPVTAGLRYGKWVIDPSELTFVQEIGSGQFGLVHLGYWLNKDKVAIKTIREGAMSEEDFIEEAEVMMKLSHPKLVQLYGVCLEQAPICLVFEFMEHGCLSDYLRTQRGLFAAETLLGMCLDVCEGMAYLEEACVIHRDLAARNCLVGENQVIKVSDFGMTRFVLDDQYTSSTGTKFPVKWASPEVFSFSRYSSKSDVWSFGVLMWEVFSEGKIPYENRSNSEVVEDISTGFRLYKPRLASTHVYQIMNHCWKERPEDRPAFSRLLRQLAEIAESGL

[4] = target: T3, Tyrosine-protein kinase JAK3 (Homo sapiens) (UniProt P52333); test: Inhibition of human JAK3 using GGEEEEYFELVKKKK as substrate at 100 uM after 40 mins in presence of [gamma-33P-ATP] by scintillation counting analysis; how it was run: as §1
T3 sequence (whole entry): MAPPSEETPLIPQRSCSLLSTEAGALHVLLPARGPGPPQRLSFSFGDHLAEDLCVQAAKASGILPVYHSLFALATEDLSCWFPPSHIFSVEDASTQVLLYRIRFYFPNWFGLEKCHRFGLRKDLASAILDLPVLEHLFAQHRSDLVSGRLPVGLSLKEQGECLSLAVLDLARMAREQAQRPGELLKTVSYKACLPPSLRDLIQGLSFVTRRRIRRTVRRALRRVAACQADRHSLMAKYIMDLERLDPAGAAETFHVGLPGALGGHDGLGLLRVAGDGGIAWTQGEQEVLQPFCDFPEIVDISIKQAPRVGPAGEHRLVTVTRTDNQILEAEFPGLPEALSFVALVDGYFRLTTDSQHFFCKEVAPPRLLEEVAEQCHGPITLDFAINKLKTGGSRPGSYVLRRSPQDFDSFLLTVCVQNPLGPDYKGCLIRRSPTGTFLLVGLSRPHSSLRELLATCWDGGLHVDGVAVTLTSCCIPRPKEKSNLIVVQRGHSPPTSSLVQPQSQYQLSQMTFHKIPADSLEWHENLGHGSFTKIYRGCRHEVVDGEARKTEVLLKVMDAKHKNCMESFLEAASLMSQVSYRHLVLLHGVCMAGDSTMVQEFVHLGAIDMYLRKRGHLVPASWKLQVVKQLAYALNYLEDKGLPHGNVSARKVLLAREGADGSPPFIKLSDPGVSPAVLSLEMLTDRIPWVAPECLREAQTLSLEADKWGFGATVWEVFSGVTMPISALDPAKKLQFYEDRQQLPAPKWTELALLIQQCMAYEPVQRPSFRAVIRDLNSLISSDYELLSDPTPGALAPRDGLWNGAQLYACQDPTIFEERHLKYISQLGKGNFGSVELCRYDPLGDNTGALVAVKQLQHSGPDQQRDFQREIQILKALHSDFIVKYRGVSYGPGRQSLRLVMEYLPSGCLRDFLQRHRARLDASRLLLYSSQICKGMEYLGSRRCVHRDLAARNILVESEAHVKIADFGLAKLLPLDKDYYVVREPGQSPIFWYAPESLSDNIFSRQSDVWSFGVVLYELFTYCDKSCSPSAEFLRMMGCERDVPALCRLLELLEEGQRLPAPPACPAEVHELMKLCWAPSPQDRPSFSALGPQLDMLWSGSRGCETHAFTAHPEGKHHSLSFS

[5] = target: Tyrosine-protein kinase Lck (Homo sapiens) (UniProt P06239); test: Inhibition of human Lck using KVEKIGEGTYGVVYK (Cdc2 peptide) as substrate at 100 uM after 40 mins in presence of [gamma-33P-ATP] by scintillation counting analysis; how it was run: as §1

Measured: inhibition

Chain of Epidermal growth factor receptor (Homo sapiens) (P00533 whole entry): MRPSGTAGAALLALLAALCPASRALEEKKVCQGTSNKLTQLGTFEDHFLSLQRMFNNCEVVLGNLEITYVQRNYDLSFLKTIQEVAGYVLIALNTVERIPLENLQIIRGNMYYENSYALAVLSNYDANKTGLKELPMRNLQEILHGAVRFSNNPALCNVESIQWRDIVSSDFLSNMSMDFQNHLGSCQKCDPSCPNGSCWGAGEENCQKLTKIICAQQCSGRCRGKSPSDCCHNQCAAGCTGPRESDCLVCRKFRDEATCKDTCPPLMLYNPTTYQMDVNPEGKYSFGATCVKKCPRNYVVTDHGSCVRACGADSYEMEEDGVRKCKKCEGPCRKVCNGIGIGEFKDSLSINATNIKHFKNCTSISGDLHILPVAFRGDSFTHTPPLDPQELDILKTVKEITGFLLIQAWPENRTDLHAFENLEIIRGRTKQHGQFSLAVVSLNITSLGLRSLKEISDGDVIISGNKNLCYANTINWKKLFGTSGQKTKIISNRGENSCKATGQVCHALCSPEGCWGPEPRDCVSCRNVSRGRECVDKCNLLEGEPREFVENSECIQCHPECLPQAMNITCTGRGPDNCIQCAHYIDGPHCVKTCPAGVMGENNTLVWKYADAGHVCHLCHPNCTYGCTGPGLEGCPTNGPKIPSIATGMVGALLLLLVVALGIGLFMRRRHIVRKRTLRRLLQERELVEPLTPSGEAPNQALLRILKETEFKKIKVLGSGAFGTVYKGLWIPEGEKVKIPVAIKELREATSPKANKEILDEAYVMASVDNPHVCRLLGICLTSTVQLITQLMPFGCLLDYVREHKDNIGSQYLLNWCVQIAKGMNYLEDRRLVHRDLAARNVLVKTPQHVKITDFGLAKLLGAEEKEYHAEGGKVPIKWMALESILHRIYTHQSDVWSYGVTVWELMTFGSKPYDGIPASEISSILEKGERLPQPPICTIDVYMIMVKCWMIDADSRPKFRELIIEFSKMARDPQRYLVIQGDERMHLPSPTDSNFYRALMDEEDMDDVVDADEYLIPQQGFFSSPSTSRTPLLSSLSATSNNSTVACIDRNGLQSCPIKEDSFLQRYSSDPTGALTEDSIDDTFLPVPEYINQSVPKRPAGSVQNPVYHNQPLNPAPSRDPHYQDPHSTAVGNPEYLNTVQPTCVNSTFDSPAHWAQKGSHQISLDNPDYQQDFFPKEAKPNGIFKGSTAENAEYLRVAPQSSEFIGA
Chain of Tyrosine-protein kinase Lck (Homo sapiens) (P06239 2-509 limits assumed): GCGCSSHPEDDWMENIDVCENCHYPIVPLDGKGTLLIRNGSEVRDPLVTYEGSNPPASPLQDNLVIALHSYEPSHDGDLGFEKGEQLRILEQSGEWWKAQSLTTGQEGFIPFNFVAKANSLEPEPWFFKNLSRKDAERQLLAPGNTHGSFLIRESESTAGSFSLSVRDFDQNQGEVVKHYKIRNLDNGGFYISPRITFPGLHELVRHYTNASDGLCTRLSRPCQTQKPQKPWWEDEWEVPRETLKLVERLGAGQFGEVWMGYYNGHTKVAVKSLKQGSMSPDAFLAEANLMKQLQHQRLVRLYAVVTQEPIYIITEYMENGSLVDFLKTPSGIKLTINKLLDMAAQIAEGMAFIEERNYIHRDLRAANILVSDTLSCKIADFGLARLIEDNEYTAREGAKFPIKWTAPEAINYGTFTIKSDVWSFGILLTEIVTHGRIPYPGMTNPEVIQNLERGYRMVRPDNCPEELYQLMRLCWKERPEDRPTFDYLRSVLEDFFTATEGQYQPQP

CCOc1c(S(=O)(=O)NC2CC(C)(C)NC(C)(C)C2)ccc(Cl)c1Cl
inactive: all assays above
